Source: ChEMBL document CHEMBL2176916, “Mimicking the intramolecular hydrogen bond: synthesis, biological evaluation, and molecular modeling of benzoxazines and quinazolines as potential antimalarial agents” (J Med Chem, 2012)
Converted amounts (≈) assume the structure as drawn. The source made the active and inactive calls. No cut-off for these calls is given here.

Legend:
Plasmodium falciparum [1] = assay: Antiplasmodial activity against chloroquine-resistant Plasmodium falciparum W2 infected in human RBCs after 72 hrs by parasite lactate dehydrogenase assay; type: functional, organism-based; conditions: W2, 72 h
Outline: (§1)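 Asynchronous cultures (parasitemia 1−1.5%, 1% final hematocrit) in human type A-positive RBCs, RPMI 1640 with 1% AlbuMax, hypoxanthine, Hepes and glutamine. Exposed to serial dilutions (DMSO <1% final) for 72 h at 37 °C under 1% O₂/5% CO₂/94% N₂. Growth read as pLDH activity at OD₆₅₀ (modified Makler method).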

Plasmodium falciparum [2] = assay: Antiplasmodial activity against chloroquine-sensitive Plasmodium falciparum D10 infected in human RBCs after 72 hrs by parasite lactate dehydrogenase assay; type: functional, organism-based; conditions: D10, 72 h; outline: as §1
[3] = Cytotoxicity against human HepG2 cells assessed as cell viability after 24 hrs by neutral red uptake assay; type: cell-based; conditions: read-out: TC50
Outline: (§2)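 NIH3T3 cells grown in DMEM and HepG2 in EMEM, both with 10% FCS, glutamine/penicillin/streptomycin and non-essential amino acids, 37 °C, 5% CO₂. Cells trypsinized at confluence and resuspended. Viability by neutral red uptake after 24 h exposure. Student's t test, p < 0.05.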

[4] = Cytotoxicity against mouse NIH/3T3 cells assessed as cell viability after 24 hrs by neutral red uptake assay; type: cell-based, NIH3T3; conditions: read-out: TC50; outline: as §2
[5] = Chemical stability of the compound at pH 2 at 37 degC after 1 hr by NMR analysis; type: physicochemical; conditions: buffer, pH 2, 1 h
[6] = Chemical stability of the compound at pH 7.4 at 37 degC by NMR analysis; type: physicochemical; conditions: buffer
[7] = Chemical stability in DMSO/D2O mixture solution at 25 degC by NMR analysis; type: physicochemical
Plasmodium falciparum [8] = assay: Resistant index, ratio of IC50 for chloroquine-resistant Plasmodium falciparum W2 to IC50 for chloroquine-sensitive Plasmodium falciparum D10; type: functional
[9] = Chemical stability of the compound at pH 7.4; type: physicochemical; conditions: buffer
[10] = Intrinsic clearance in mouse liver microsomes at 1 uM; type: ADME, Microsome; conditions: read-out: CLH
Outline: (§3)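 Substrate at 1 μM with 0.2 mg/mL mouse or rat liver microsomal protein in 100 mM phosphate, pH 7.4. Reaction started with NADPH regenerating system (1 mM NADPH, 10 mM G6P, 0.4 U/mL G6PDH) and stopped with acetonitrile at intervals over 0−45 min, in duplicate. HPLC-MS depletion fitted monoexponentially; Clint = k × V/P.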

Oryctolagus cuniculus = organism: Oryctolagus cuniculus; assay: Inhibition of rabbit kidney Na+/K+ ATPase hydrolytic activity assessed as inorganic phosphate production at 10 uM by malachite green staining-based colorimetric assay
Outline: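 Na⁺,K⁺-ATPase membrane fragments prepared from rabbit kidney outer medulla and used at about 1 μg/mL protein. Buffer: 25 mM MOPS pH 7.0, 100 mM NaCl, 20 mM KCl, 3 mM MgCl₂. Test agent at 10 μM, with ouabain as reference. Pi release measured by malachite green colorimetry.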

CYP3A4 = assay: Metabolic stability in human liver microsomes assessed as compound ramining after 1 hr in presence of human recombinant CYP3A4; type: ADME, Microsome; conditions: in the assay text read “assessed” for “in human liver microsomes assessed”, read-out: Stability
Outline: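 Substrate at 1 μM final (0.25% organic solvent) incubated 1 h at 37 °C with recombinant hCYP3A4 (20 pmol/mL), with or without NADPH regenerating system. Stopped with acetonitrile. Result is % remaining from MS peak area with NADPH relative to without. CV typically within 10%.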

[11] = Chemical stability of the compound at pH 7.4 at 37 degC measured for 24 hrs by NMR analysis; type: physicochemical; conditions: buffer, pH 7.4, 24 h
Plasmodium berghei [12] = assay: Antiplasmodium activity against chloroquine-sensitive Plasmodium berghei ANKA infected in BALB/c mouse assessed as decrease in parasitemia administered as po until day 4 measured 24 hrs post last dose by Giemsa staining; type: functional
Outline: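 P. berghei ANKA in female 5-week-old BALB/c mice (19 g), infected ip with 2 × 10⁷ parasitized erythrocytes. Fresh aqueous stocks (100 mg/mL) diluted 1.5-fold to give 6−7 doses from 4.4 to 50 mg/kg, given once daily by oral gavage starting 4 h post-infection through day 4. Parasitemia read from Giemsa tail-blood smears 24 h after last dose. ED50 from four-parameter logistic fit.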

[13] = target: Potassium voltage-gated channel subfamily H member 2 (Rattus norvegicus); assay: Inhibition of rat ERG after 2 to 3 days by patch clamp assay
[14] = Intrinsic clearance in rat liver microsomes at 1 uM; type: ADME, Microsome; conditions: read-out: CLH; outline: as §3
[15] = Aqueous solubility of the compound in water at pH 7.4 after 24 hrs; type: physicochemical
Outline: (§4)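 Prepared from 10 mM DMSO stock as 250 μM in 50 mM acetic acid (pH 3) or 50 mM ammonium acetate (pH 7.4), 2.5% DMSO final, in filter plates. Filtrate diluted 1:2 and run on UPLC/UV/TOF-MS at 254 nm. Solubility from sample UV area versus a 250 μM standard in acetonitrile/buffer.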

[16] = Aqueous solubility of the compound in water at pH 3 after 24 hrs; type: physicochemical; outline: as §4
[17] = target: T1, Chloroquine resistance transporter (Plasmodium falciparum) (UniProt Q9N623); assay: Inhibition of chloroquine-resistant Plasmodium falciparum Dd2 CRT expressed in Xenopus laevis oocytes assessed as reduction in [3H]-chloroquine uptake at 100 uM after 1.5 to 2 hrs; type: cell-based; conditions: Oocyte
T1 sequence (whole entry): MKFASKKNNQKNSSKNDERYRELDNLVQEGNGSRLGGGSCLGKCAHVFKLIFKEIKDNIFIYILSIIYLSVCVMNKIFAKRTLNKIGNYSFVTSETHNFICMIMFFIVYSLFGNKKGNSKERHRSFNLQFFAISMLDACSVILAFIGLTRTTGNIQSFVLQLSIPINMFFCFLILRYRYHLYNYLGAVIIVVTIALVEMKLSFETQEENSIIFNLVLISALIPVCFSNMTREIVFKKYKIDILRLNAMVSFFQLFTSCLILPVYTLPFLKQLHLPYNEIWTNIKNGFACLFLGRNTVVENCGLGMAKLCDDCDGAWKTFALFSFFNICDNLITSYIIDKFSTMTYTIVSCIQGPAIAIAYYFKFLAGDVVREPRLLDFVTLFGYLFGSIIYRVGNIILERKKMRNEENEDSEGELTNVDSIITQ
Outline: (§5)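 Oocytes injected with Dd2 or D10 PfCRT cRNA (20 ng per oocyte). Compound at 100 μM extracellular. [³H]CQ (0.3 μM) uptake measured 3−5 days post-injection over 1.5−2 h at 27.5 °C, in pH 6.0 medium containing 15 μM unlabeled CQ. 10 oocytes per treatment, five experiments. Compared by ANOVA with Tukey's test.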

[18] = target: T1, Chloroquine resistance transporter (Plasmodium falciparum); assay: Inhibition of chloroquine-sensitive Plasmodium falciparum D10 CRT expressed in Xenopus laevis oocytes assessed as [3H]-chloroquine uptake at 100 uM after 1.5 to 2 hrs; type: cell-based; conditions: Oocyte; outline: as §5
[19] = Chemical stability of the compound at pH 2 at 37 degC measured for 24 hrs by NMR analysis; type: physicochemical; conditions: buffer, pH 2, 24 h
[20] = target: T2, Chloroquine resistance transporter (Plasmodium falciparum, UniProt Q9N623); assay: Inhibition of chloroquine-resistant Plasmodium falciparum Dd2 CRT expressed in Xenopus laevis oocytes assessed as reduction in [3H]-chloroquine uptake after 1.5 to 2 hrs
T2 sequence (Q9N623 whole entry): T1 sequence (whole entry)

Plasmodium berghei [21] = assay: Antiplasmodium activity against chloroquine-sensitive Plasmodium berghei ANKA infected in BALB/c mouse assessed as decrease in parasitemia at 50 mg/kg, ip administered until day 4 measured 24 hrs post last dose by Giemsa staining; type: functional, organism-based; set-up: dose 50 mg/kg
Outline: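 Peters 4-day test, P. berghei ANKA, female 5-week-old BALB/c mice infected ip with 2 × 10⁷ parasitized erythrocytes. Single group of six mice given 50 mg/kg ip daily, starting 4 h post-infection through day 4. Parasitemia counted on Giemsa tail-blood smears 24 h after final treatment.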

| SMILES | IC50 (Plasmodium falciparum [1]) [µM] | IC50 (Plasmodium falciparum [2]) [µM] | CC50 at 24 h [3] [µM] | CC50 at 24 h [4] [µM] | Ratio IC50 (Plasmodium falciparum [8]) | other results |
| --- | --- | --- | --- | --- | --- | --- |
| CCn1cnc2cc(Nc3ccnc4cc(Cl)ccc34)ccc2c1=O | > 1 | > 1 |  |  |  |  |
| CCN(CC)CCCC(C)Nc1ccnc2cc(Cl)ccc12 (configuration not stated) [CHLOROQUINE] |  |  | 31 | > 80 |  |  |
| Clc1ccc2c(Nc3ccc4c(c3)OCN(Cc3ccccc3)C4)ccnc2c1 | 0.031 | 0.038 | 15 | 40 | 0.8 | Stability [5]: Unstable; Stability [6]: Stable; Stability [7]: Stable |
| CCN(CC)Cc1ccc(Nc2ccnc3cc(Cl)ccc23)cc1O [ISOQUINE] | 0.031 | 0.027 |  |  | 1.1 |  |
| CCCn1cnc2cc(Nc3ccnc4cc(Cl)ccc34)ccc2c1=O | > 1 | > 1 |  |  |  |  |
| CCCN1CNc2cc(Nc3ccnc4cc(Cl)ccc34)ccc2C1 | 0.053 | 0.021 | 5.7 | 17 | 2.5 | Stability [9]: 100%; microsomal CLint at 1 µM [10]: 219 µL/min/mg; inhibition (Oryctolagus cuniculus): 35%; remaining at 1 h (CYP3A4): 43%; Stability [11]: Stable; ED50 (Plasmodium berghei [12]): 8.74 mg/kg; IC50 [13]: 0.022 µM; inhibition (INH) ([13]; rat): Dose-dependent effect; microsomal CLint at 1 µM [14]: 121 µL/min/mg; solubility at 24 h ([15]; water, pH 7.4): 53 µM (≈ 18.7 µg/mL); solubility at 24 h [16]: 231 µM (≈ 81.5 µg/mL); inhibition [17]: Active; inhibition [18]: inactive; Stability [19]: Stable |
| O=C1c2ccc(Nc3ccnc4cc(Cl)ccc34)cc2NCN1Cc1ccccc1 | > 1 | > 1 |  |  |  |  |
| CCN1CNc2cc(Nc3ccnc4cc(Cl)ccc34)ccc2C1 | 0.06 | 0.011 |  |  | 5.4 | Stability [11]: Stable; Stability [19]: Stable |
| CCCN1COc2cc(Nc3ccnc4cc(Cl)ccc34)ccc2C1 | 0.04 | 0.021 |  |  | 2 | Stability [5]: Unstable; Stability [6]: Stable; Stability [7]: Stable |
| O=c1c2ccc(Nc3ccnc4cc(Cl)ccc34)cc2ncn1Cc1ccccc1 | > 1 | > 1 |  |  |  |  |
| C[C@@H]1O[C@@H](O[C@H]2C[C@@H](O)[C@]3(CO)[C@H]4[C@H](O)C[C@]5(C)[C@@H](C6=CC(=O)OC6)CC[C@]5(O)[C@@H]4CC[C@]3(O)C2)[C@H](O)[C@H](O)[C@H]1O |  |  |  |  |  | inhibition (Oryctolagus cuniculus): Active |
| O=c1c2ccc(Nc3ccnc4cc(Cl)ccc34)cc2ncn1Cc1ccc(CN2CCCC2)cc1 | 0.083 | 0.031 |  |  | 2.7 |  |
| Clc1ccc2c(Nc3ccc4c(c3)NCN(Cc3ccccc3)C4)ccnc2c1 | 0.067 | 0.053 | 25 | 40 |  | inhibition (Oryctolagus cuniculus): 35%; remaining at 1 h (CYP3A4): 18%; Stability [11]: Stable; ED50 (Plasmodium berghei [12]): 15.7 mg/kg; solubility ([15]; buffer, pH 7.4, 24 h, BLD = below limit of detection): BLD; solubility at 24 h [16]: 122 µM (≈ 48.9 µg/mL); IC50 [20]: 228 µM; inhibition [17]: Active; inhibition [18]: inactive; Stability [19]: Stable |
| CCN1COc2cc(Nc3ccnc4cc(Cl)ccc34)ccc2C1 | 0.072 | 0.023 | 6 | 29 | 3.1 | Stability [5]: Unstable; Stability [6]: Stable; Activity (Plasmodium berghei [21]): Active; Stability [7]: Stable |
| CCN(CC)Cc1cc(Nc2ccnc3cc(Cl)ccc23)ccc1O.Cl | 0.019 | 0.025 |  |  | 0.7 |  |
| CC(C)(C)NC(=O)[C@@H]1C[C@@H]2CCCC[C@@H]2CN1C[C@@H](O)[C@H](Cc1ccccc1)NC(=O)[C@H](CC(N)=O)NC(=O)c1ccc2ccccc2n1 |  |  |  |  |  | IC50 [20]: 13 µM |
